The text below walks through data of ChEMBL document CHEMBL2375242, “Synthesis of (S)-FTY720 vinylphosphonate analogues and evaluation of their potential as sphingosine kinase 1 inhibitors and activators” (Bioorg Med Chem, 2013).

Usually EC50 stands for the concentration giving half of the maximal effect. Usually inhibition stands for how much of the control response was suppressed.

Active and inactive are the calls of the source. The rule behind the calls is not given here.

The target in assay [1] is T1, Sphingosine kinase 1 (Homo sapiens, UniProt Q9NYA1). The assay is described as follows: Activity at recombinant GFP-tagged SK1 (unknown origin) expressed in HEK293 cells at 50 uM after 30 mins by Cerenkov counting analysis. The class given is cell-based.
The target of assay [2] is T1, Sphingosine kinase 1. Description: Activation of recombinant GFP-tagged SK1 (unknown origin) expressed in HEK293 cells using sphingosine as substrate at 50 uM after 30 mins by Cerenkov counting analysis relative to control. The format is cell-based. The gist of the method:
(§1)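 Lysate of HEK 293 cells stably overexpressing GFP-SK1 (30 μg protein) was incubated for 30 min at 30 °C with 3 μM sphingosine (Km) in Triton X-100 and 250 μM [γ-32P]ATP in 10 mM MgCl2, at pH 7.4 Tris buffer with phosphatase and protease inhibitors. Compounds were in DMSO; the control was 5% DMSO. [32P]-S1P was extracted into 1-butanol/KCl and measured by Cerenkov counting. Activity is % of the sphingosine-alone control, n = 3, mean ± S.E.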

Assay [3] deals with T1, Sphingosine kinase 1. Description: Activation of recombinant GFP-tagged SK1 (unknown origin) expressed in HEK293 cells using sphingosine as substrate after 30 mins by Cerenkov counting analysis. The format is cell-based. The gist of the method:
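Enzyme source: lysates (30 μg) of HEK 293 cells stably overexpressing GFP-SK1, cultured in DMEM/10% FCS with geneticin. Reaction run 30 min at 30 °C with 3 μM sphingosine in Triton X-100 (0.063% final) and 250 μM [γ-32P]ATP in 10 mM MgCl2, pH 7.4 Tris buffer. Compound added in DMSO; control is 5% DMSO, set as 100% activity. [32P]-S1P is extracted into butanol and read by Cerenkov counting. EC50 from concentration-response, n = 3.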

Assay [4] concerns the target T1, Sphingosine kinase 1. Description: Activation of recombinant GFP-tagged SK1 (unknown origin) expressed in HEK293 cells using sphingosine as substrate above 50 uM after 30 mins by Cerenkov counting analysis. The format is cell-based. The gist of the method:
as §1

In assay [5] the target is T1, Sphingosine kinase 1. The assay is described as follows: Inhibition of recombinant GFP-tagged SK1 (unknown origin) expressed in HEK293 cells using sphingosine as substrate at 50 uM after 30 mins by Cerenkov counting analysis relative to control. The class given is cell-based. The gist of the method: as §1
Assay [6] has as its target T1, Sphingosine kinase 1. Description: Competitive inhibition of SK1 (unknown origin) in presence of ATP.
The target of assay [7] is T1, Sphingosine kinase 1. The assay is described as follows: Uncompetitive inhibition of recombinant SK1 (unknown origin) expressed in HEK293 cells after 15 to 20 mins by Cornish-Bowden plot analysis in presence of sphingosine. The format is cell-based.
In assay [8] the target is T1, Sphingosine kinase 1. Description: Inhibition of recombinant GFP-tagged SK1 (unknown origin) expressed in HEK293 cells using sphingosine as substrate at 50 uM after 30 mins by Cerenkov counting analysis relative to control.
Assay [9] deals with T1, Sphingosine kinase 1. The assay is described as follows: Uncompetitive inhibition of SK1 (unknown origin) in presence of ATP.

T1 sequence (Q9NYA1 whole entry): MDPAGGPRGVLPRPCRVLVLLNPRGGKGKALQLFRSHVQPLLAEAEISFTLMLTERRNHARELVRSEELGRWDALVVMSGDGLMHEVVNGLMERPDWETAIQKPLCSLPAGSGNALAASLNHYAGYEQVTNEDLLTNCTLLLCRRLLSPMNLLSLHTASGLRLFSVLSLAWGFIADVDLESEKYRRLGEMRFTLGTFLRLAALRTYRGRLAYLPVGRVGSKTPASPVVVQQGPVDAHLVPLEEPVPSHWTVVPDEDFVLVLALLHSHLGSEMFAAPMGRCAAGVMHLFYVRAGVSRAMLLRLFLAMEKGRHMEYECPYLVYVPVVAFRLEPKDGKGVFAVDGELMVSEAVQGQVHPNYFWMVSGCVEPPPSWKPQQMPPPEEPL

Consider `CCCCCCCCc1ccc(CC[C@](/C=C/P(=O)(O)O)(CO)N=[N+]=[N-])cc1`, for which the result at Sphingosine kinase 1 [1] and on Sphingosine kinase 1 [4] was inactive. Besides, on Sphingosine kinase 1 [2], the Activity worked out at 30%. Besides, at Sphingosine kinase 1 [3], the concentration giving a half-maximal response (EC50) turned out to be 8.3 µM.

With `CCCCCCCCc1ccc(CC[C@](N)(/C=C/P(=O)(O)O)CF)cc1`, the inhibition at Sphingosine kinase 1 [5] worked out at 20%. In addition, on Sphingosine kinase 1 [1], the result was inactive.

As for `CCCCCCCCc1ccc(CC[C@]2(N)CCC(=O)OC2)cc1`, the inhibition on Sphingosine kinase 1 [5] is 35%. Moreover, the result on Sphingosine kinase 1 [1] was inactive.

Regarding `CCCCCCCCc1ccc(CC[C@](N)(/C=C/C(=O)O)CO)cc1`, at Sphingosine kinase 1 [5], the inhibition result was “inactive”. In addition, the result on Sphingosine kinase 1 [1] was inactive.

For the molecule `CCCCCCCCc1ccc(CC[C@](N)(/C=C/P(=O)(O)O)CO)cc1`, the Kic at Sphingosine kinase 1 [6] worked out at 10 µM. In addition, the Kiuc was found to be 14.5 µM on Sphingosine kinase 1 [7] and 65 µM on Sphingosine kinase 1 [9]. Also, the inhibition on Sphingosine kinase 1 [8] is 62.7%.

For the molecule `CCCCCCCCc1ccc(CC[C@](/C=C/P(=O)(O)O)(CF)N=[N+]=[N-])cc1`, the outcome at Sphingosine kinase 1 [1] was inactive. On Sphingosine kinase 1 [2], the Activity is 30%. Also, the EC50 at Sphingosine kinase 1 [3] amounted to 5.7 µM.
